Results as given in ChEMBL document CHEMBL4425122, “Discovery of 1-(1H-Pyrazolo[4,3-c]pyridin-6-yl)urea Inhibitors of Extracellular Signal-Regulated Kinase (ERK) for the Treatment of Cancers” (J Med Chem, 2016).

Columns and labels:
[1] = biological target: Mitogen-activated protein kinase 1 (Homo sapiens, UniProt P28482); assay: Inhibition of human ERK2 preincubated for 15 mins followed by addition of IMAP peptide substrate and ATP measured after 60 mins by IMAP-FP assay
Procedure, shortened: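 Final: 0.5 nM hERK2, 900 nM unlabeled + 80 nM labeled peptide, 30 µM ATP; 60 min, quenched with IMAP beads in binding buffer with 24 mM NaCl, read by fluorescence polarization after 60 min.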

[2] = biological target: Mitogen-activated protein kinase 1 (Mus musculus, UniProt P63085); assay: Inhibition of mouse ERK2 preincubated for 15 mins followed by addition of IMAP peptide substrate and ATP measured after 60 mins by IMAP-FP assay
Sequence of Mitogen-activated protein kinase 1 (Mus musculus, UniProt P63085) (P63085 whole entry): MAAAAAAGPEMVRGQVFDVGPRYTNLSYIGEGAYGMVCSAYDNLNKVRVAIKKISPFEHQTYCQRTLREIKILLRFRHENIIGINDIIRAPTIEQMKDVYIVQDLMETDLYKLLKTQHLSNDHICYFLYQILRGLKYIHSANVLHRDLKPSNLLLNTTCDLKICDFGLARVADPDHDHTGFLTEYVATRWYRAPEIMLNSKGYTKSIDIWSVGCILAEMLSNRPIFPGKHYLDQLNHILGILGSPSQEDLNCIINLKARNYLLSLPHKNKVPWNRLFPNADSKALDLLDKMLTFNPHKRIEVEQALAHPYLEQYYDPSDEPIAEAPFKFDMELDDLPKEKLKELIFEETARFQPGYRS

[3] = Inhibition of ERK in human A375SM cells harboring BRAF V600E mutant assessed as inhibition of RSK phosphorylation measured after 4 hrs by mesoscale electrochemiluminescent sandwich assay; format: cell-based; settings: A375-SM
Procedure, shortened: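 A375SM (BRAF V600E melanoma) cells, 10,000 per well, treated 4 h; lysed 20 min at 4 °C in Tris/NaCl/EGTA/EDTA/Triton/NaF buffer with protease and phosphatase inhibitors. Lysate captured with biotin anti-RSK1 on streptavidin MSD plate, detected with SULFO-TAG anti-pRSK (pThr359/Ser363) overnight at 4 °C; electrochemiluminescence read. IC50 from 11-point titration.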

[4] = biological target: Voltage-gated inwardly rectifying potassium channel KCNH2 (Homo sapiens, UniProt Q12809); assay: Inhibition of human ERG
Sequence of Voltage-gated inwardly rectifying potassium channel KCNH2 (Q12809 whole entry): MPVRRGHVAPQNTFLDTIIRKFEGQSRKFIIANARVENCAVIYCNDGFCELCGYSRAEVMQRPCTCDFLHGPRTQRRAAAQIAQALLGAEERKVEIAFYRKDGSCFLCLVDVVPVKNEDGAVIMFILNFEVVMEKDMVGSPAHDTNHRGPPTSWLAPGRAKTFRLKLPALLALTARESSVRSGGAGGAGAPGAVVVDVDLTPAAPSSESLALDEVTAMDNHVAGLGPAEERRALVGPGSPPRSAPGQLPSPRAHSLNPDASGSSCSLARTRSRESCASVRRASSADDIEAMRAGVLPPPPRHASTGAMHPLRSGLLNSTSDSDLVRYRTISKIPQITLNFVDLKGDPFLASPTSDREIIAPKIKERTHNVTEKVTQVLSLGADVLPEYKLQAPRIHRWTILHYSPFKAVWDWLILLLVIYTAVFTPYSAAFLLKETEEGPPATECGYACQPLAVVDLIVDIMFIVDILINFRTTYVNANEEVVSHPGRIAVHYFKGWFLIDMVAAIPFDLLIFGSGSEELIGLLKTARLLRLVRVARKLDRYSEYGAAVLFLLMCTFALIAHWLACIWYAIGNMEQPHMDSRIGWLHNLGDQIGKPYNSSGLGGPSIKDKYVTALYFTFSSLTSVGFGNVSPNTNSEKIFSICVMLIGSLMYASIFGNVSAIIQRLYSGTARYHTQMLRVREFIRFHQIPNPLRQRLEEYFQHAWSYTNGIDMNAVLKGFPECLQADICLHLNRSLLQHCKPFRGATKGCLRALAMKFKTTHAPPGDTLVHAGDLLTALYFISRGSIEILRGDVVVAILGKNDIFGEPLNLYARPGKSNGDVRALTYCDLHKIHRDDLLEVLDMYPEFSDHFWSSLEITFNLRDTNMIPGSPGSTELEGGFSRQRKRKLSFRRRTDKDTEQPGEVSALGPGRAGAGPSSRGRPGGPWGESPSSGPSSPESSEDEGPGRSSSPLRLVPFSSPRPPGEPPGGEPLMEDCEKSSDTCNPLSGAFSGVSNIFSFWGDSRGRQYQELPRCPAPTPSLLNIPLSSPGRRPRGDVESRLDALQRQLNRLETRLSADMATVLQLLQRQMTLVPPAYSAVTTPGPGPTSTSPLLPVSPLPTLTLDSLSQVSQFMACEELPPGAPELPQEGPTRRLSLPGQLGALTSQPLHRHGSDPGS

[5] = biological target: Cytochrome P450 3A4 (Homo sapiens, UniProt P08684); assay: Inhibition of CYP3A4 (unknown origin); format: ADME
Sequence of Cytochrome P450 3A4 (P08684 whole entry): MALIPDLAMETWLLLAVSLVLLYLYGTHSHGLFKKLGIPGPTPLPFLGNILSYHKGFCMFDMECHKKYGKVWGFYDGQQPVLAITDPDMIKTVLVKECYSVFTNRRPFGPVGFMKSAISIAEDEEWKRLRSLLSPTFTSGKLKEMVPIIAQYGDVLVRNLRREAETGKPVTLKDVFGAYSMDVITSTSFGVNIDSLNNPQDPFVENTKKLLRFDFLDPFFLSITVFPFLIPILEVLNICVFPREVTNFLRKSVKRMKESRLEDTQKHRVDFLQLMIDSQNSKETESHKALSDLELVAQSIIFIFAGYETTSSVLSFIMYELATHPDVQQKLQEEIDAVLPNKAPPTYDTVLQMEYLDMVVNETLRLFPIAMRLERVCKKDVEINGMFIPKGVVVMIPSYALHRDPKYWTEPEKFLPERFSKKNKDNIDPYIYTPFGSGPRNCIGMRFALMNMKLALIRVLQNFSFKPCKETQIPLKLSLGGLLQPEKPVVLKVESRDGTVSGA

[6] = Inhibition of ERK human A375 cells assessed as inhibition of RSK phosphorylation measured after 4 hrs by mesoscale electrochemiluminescent sandwich assay; settings: A-375, 4 h

Sequence of Mitogen-activated protein kinase 1 (Homo sapiens, UniProt P28482) (P28482 whole entry): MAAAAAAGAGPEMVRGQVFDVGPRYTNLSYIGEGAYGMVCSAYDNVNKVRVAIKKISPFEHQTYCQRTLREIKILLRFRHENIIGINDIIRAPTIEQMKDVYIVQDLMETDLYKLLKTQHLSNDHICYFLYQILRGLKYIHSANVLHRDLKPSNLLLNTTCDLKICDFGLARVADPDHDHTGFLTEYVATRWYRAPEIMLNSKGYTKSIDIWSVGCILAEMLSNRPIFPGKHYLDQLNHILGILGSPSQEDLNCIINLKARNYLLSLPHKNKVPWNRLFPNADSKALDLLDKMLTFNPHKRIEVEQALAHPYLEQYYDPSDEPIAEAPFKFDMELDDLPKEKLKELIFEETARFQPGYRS

Row | Structure (SMILES) | IC50 [1] [nM] | IC50 [3] [nM] | also measured
1 | Cc1cc(-c2n[nH]c3cc(Nc4nccs4)ncc23)ccn1 | 56 |  | 
2 | Cc1cc(-c2n[nH]c3cc(NC(=O)OCc4ccccc4)ncc23)ccn1 |  |  | IC50 [2]: > 3000 nM
3 | Cc1cc(-c2n[nH]c3cc(Nc4ncc(-c5ccccc5)s4)ncc23)ccn1 | > 3000 |  | 
4 | C[C@@H](NC(=O)Nc1cc2[nH]nc(C3CCCC3)c2cn1)c1ccccc1 | 4 | 810 | 
5 | C[C@@H](NC(=O)Nc1cc2[nH]nc(-c3cnn(C)c3)c2cn1)c1ccccc1 | 0.3 | 110 | IC50 [4]: > 20000 nM; IC50 [5]: 380 nM
6 | C[C@@H](NC(=O)Nc1cc2[nH]nc(C3CC3)c2cn1)c1ccccc1 |  | 550 | 
7 | Cc1cc(-c2n[nH]c3cc(NC(=O)NCCc4ccccc4)ncc23)ccn1 |  |  | IC50 [6]: 110 nM
8 | Cc1cc(-c2n[nH]c3cc(NC(=O)N[C@H](C)c4ccccc4)ncc23)cnn1 | 0.9 | 810 | 
9 | Cc1cc(-c2n[nH]c3cc(NC(=O)NC4CCc5ccccc54)ncc23)ccn1 (stereo not drawn) | 5 | 750 | 
10 | Cc1cc(-c2n[nH]c3cc(NC(=O)Nc4ccccc4)ncc23)ccn1 |  | > 10000 | 
11 | COc1cc(-c2n[nH]c3cc(NC(=O)N[C@H](C)c4ccccc4)ncc23)ccn1 | 0.9 | 300 | 
